The subject of one test is Trichoderma viride. The experiment in a line: Antifungal activity against Trichoderma viride IAM 5061 after 72 hrs by serial dilution assay. It counts as functional. The settings on record: IAM 5061, 72 h. Put shortly:
(§1)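 Modified microdilution: fungal spores washed off malt agar with sterile 0.85% saline plus 0.1% Tween 80, adjusted to about 1.0×10^5 per 100 µL well. Compounds in 5% DMSO (0.001-1.0 mg/ml) in malt broth; 72 h at 28°C on rotary shaker (160 rpm). MIC is lowest concentration without visible growth under binocular microscope. Bifonazole and ketoconazole controls (1-3500 µg/mL); three independent experiments in duplicate.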

The next test relates to Penicillium verrucosum. Briefly: Antifungal activity against Penicillium cyclopium var verucosum after 72 hrs by serial dilution assay. It counts as functional. Put shortly: as §1
In test [1] the test system is Escherichia coli. The experiment in a line: Antibacterial activity against Escherichia coli ATCC 35210 after 24 hrs by INT dye based microdilution assay. Format: functional. The note with it: ATCC 35210, 24 h. A digest of the protocol:
(§2)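 Broth microdilution in tryptic soy broth: overnight bacterial culture adjusted to 1×10^5 CFU/mL, 1.0×10^4 CFU per well; compounds dissolved in 5% DMSO, tested at 0.001-1.0 mg/ml; 24 h at 37°C. Streptomycin and ampicillin as positive controls, 5% DMSO as negative control; duplicate, repeated three times.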
In general terms: Broth dilution looks for growth in wells or tubes with falling amounts of substance.

In the next test the test system is Penicillium ochrochloron. Briefly: Antifungal activity against Penicillium ochrochloron ATCC 9112 after 72 hrs by serial dilution assay. Format: functional. The settings on record: ATCC 9112, 72 h. Put shortly:
as §1

For another test, the system named is Listeria monocytogenes. The experiment in a line: Antibacterial activity against Listeria monocytogenes NCTC 7973 after 24 hrs by INT dye based microdilution assay. Format: functional. The note with it: NCTC 7973, 24 h. Put shortly:
as §2

In the next test the test system is Aspergillus ochraceus. Briefly: Antifungal activity against Aspergillus ochraceus ATCC 12066 after 72 hrs by serial dilution assay. The note with it: ATCC 12066, 72 h. It counts as functional. A digest of the protocol:
as §1

Test [2] deals with Pseudomonas aeruginosa. Briefly: Antibacterial activity against Pseudomonas aeruginosa ATCC 27853 after 24 hrs by INT dye based microdilution assay. It counts as functional. The settings on record: ATCC 27853, 24 h. Put shortly:
as §2

Test [3] relates to Staphylococcus aureus. Briefly: Antibacterial activity against methicillin-resistant Staphylococcus aureus after 24 hrs by INT dye based microdilution assay. Format: functional. Put shortly: (§3)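 Broth microdilution in tryptic soy broth. Overnight culture adjusted to 1×10^5 CFU/mL, giving 1.0×10^4 CFU per well. Compounds dissolved in 5% DMSO and tested at 0.001-1.0 mg/ml. Plates incubated 24 h at 37°C. INT (0.2 mg/mL) then added, with 30 min at 37°C. Duplicate, repeated three times.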

The next test concerns Enterobacter cloacae. Briefly: Antibacterial activity against Enterobacter cloacae after 24 hrs by INT dye based microdilution assay. It counts as functional. Put shortly:
as §2

The test system of the next test is Aspergillus versicolor. The experiment in a line: Antifungal activity against Aspergillus versicolor ATCC 11730 after 72 hrs by serial dilution assay. The note with it: ATCC 11730, 72 h. Format: functional. A digest of the protocol: as §1
Test [4] relates to Pseudomonas aeruginosa. The experiment in a line: Antibacterial activity against drug-resistant Pseudomonas aeruginosa after 24 hrs by INT dye based microdilution assay. Format: functional. Put shortly: as §3
Another test has as its system Salmonella typhimurium. Briefly: Antibacterial activity against Salmonella typhimurium ATCC 13311 after 24 hrs by INT dye based microdilution assay. The settings on record: Salmonella enterica, ATCC 13311, 24 h. Format: functional, Salmonella enterica subsp. enterica serovar Typhimurium. A digest of the protocol: as §2
In test [5] the test system is Escherichia coli. Briefly: Antibacterial activity against drug-resistant Escherichia coli after 24 hrs by INT dye based microdilution assay. Format: functional. Put shortly:
as §3

For the next test, the system named is Aspergillus fumigatus. Briefly: Antifungal activity against Aspergillus fumigatus isolate 1022 after 72 hrs by serial dilution assay. It counts as functional. The settings on record: isolate 1022, 72 h. A digest of the protocol: as §1
The next test has as its system Talaromyces funiculosus. Briefly: Antifungal activity against Penicillium funiculosum ATCC 36839 after 72 hrs by serial dilution assay. Format: functional. The settings on record: ATCC 36839, 72 h. A digest of the protocol:
as §1

The test system of another test is Bacillus cereus. The experiment in a line: Antibacterial activity against Bacillus cereus after 24 hrs by INT dye based microdilution assay. Format: functional. A digest of the protocol: as §2
The next test deals with Micrococcus flavus. The experiment in a line: Antibacterial activity against Micrococcus flavus ATCC 10240 after 24 hrs by INT dye based microdilution assay. Format: functional. The settings on record: ATCC 10240, 24 h. A digest of the protocol:
as §2

The test system of a further test is Aspergillus niger. The experiment in a line: Antifungal activity against Aspergillus niger ATCC 6275 after 72 hrs by serial dilution assay. Format: functional. The note with it: ATCC 6275, 72 h. Put shortly: as §1
Test [6] relates to Staphylococcus aureus. Briefly: Antibacterial activity against Staphylococcus aureus ATCC 6538 after 24 hrs by INT dye based microdilution assay. Format: functional. The note with it: ATCC 6538, 24 h. Put shortly: as §2
A further test relates to Candida albicans. The experiment in a line: Antifungal activity against Candida albicans after 72 hrs by serial dilution assay. It counts as functional. Put shortly:
as §1

The text below walks through data of ChEMBL document CHEMBL4229530, “5-Adamantan thiadiazole-based thiazolidinones as antimicrobial agents. Design, synthesis, molecular docking and evaluation” (2018).

≈ marks a conversion by molar mass, not a printed value.

Regarding `O=C1N/C(=N\c2nnc(C34CC5CC(CC(C5)C3)C4)s2)S/C1=C/c1ccccc1`, the MIC – broadly, the lowest concentration that inhibits growth of the organism – in the test on Trichoderma viride worked out at 47.5 µM (≈ 20.1 µg/mL); in the test with Penicillium verrucosum it was 0.095 µM (≈ 0.0401 µg/mL); in the test with Escherichia coli [1], 0.0947 µM (≈ 0.04 µg/mL); against Penicillium ochrochloron it was 47.5 µM (≈ 20.1 µg/mL); against Listeria monocytogenes, 94.7 µM (≈ 40 µg/mL); against Aspergillus ochraceus, 47.5 µM (≈ 20.1 µg/mL). The MIC was determined as 94.7 µM (≈ 40 µg/mL) against Pseudomonas aeruginosa [2]; 0.0473 µM (≈ 0.02 µg/mL) in the test with Staphylococcus aureus [3]; 94.7 µM (≈ 40 µg/mL) in the test with Enterobacter cloacae; 95 µM (≈ 40.1 µg/mL) in the test on Aspergillus versicolor; 47.3 µM (≈ 20 µg/mL) against Pseudomonas aeruginosa [4]; 23.6 µM (≈ 9.97 µg/mL) against Salmonella typhimurium. Besides, the minimal inhibitory concentration (MIC) with Escherichia coli [5] stood at 0.0236 µM (≈ 0.00997 µg/mL); against Aspergillus fumigatus, 47.5 µM (≈ 20.1 µg/mL); in the test on Talaromyces funiculosus, 47.5 µM (≈ 20.1 µg/mL); with Bacillus cereus it was 94.7 µM (≈ 40 µg/mL); in the test on Micrococcus flavus it was 94.7 µM (≈ 40 µg/mL); with Aspergillus niger, 95 µM (≈ 40.1 µg/mL). The MIC against Staphylococcus aureus [6] amounted to 0.0473 µM (≈ 0.02 µg/mL).

As to `O=C1N/C(=N\c2nnc(C34CC5CC(CC(C5)C3)C4)s2)S/C1=C/c1ccccc1[N+](=O)[O-]`, the MIC against Trichoderma viride is 321 µM (≈ 150 µg/mL); with Penicillium verrucosum, 0.321 µM (≈ 0.15 µg/mL); in the test with Escherichia coli [1], 0.0322 µM (≈ 0.0151 µg/mL); against Penicillium ochrochloron it was 321 µM (≈ 150 µg/mL); in the test with Listeria monocytogenes it was 32.2 µM (≈ 15.1 µg/mL); against Aspergillus ochraceus it was 321 µM (≈ 150 µg/mL). The minimum inhibitory concentration (MIC) in the test with Pseudomonas aeruginosa [2] was 32.2 µM (≈ 15.1 µg/mL); in the test with Staphylococcus aureus [3], 0.175 µM (≈ 0.0818 µg/mL); with Enterobacter cloacae it was 32.2 µM (≈ 15.1 µg/mL); with Aspergillus versicolor, 321 µM (≈ 150 µg/mL); against Pseudomonas aeruginosa [4], 175 µM (≈ 81.8 µg/mL); in the test on Salmonella typhimurium, 32.2 µM (≈ 15.1 µg/mL). In addition, the minimum inhibitory concentration (MIC) worked out at 0.175 µM (≈ 0.0818 µg/mL) against Escherichia coli [5]; 321 µM (≈ 150 µg/mL) in the test with Aspergillus fumigatus; 482 µM (≈ 225 µg/mL) in the test with Talaromyces funiculosus; 32.2 µM (≈ 15.1 µg/mL) in the test with Bacillus cereus; 32.2 µM (≈ 15.1 µg/mL) in the test on Micrococcus flavus; 482 µM (≈ 225 µg/mL) with Aspergillus niger. Further, the MIC in the test on Staphylococcus aureus [6] was found to be 0.0322 µM (≈ 0.0151 µg/mL).

Regarding `O=C1N/C(=N\c2nnc(C34CC5CC(CC(C5)C3)C4)s2)S/C1=C/c1cccc(Cl)c1`, the MIC with Trichoderma viride came to 68 µM (≈ 31.1 µg/mL); in the test with Escherichia coli [1], 0.066 µM (≈ 0.0302 µg/mL); with Penicillium ochrochloron, 68 µM (≈ 31.1 µg/mL); in the test on Listeria monocytogenes it was 137 µM (≈ 62.6 µg/mL); in the test with Aspergillus ochraceus, 68 µM (≈ 31.1 µg/mL); in the test with Candida albicans it was 274 µM (≈ 125 µg/mL). The minimum inhibitory concentration (MIC) was 66 µM (≈ 30.2 µg/mL) against Pseudomonas aeruginosa [2]; 137 µM (≈ 62.6 µg/mL) against Enterobacter cloacae; 68 µM (≈ 31.1 µg/mL) against Aspergillus versicolor; 66 µM (≈ 30.2 µg/mL) against Salmonella typhimurium; 137 µM (≈ 62.6 µg/mL) with Aspergillus fumigatus; 137 µM (≈ 62.6 µg/mL) in the test with Talaromyces funiculosus. Besides, the minimal inhibitory concentration (MIC) in the test on Bacillus cereus was determined as 66 µM (≈ 30.2 µg/mL); with Micrococcus flavus, 66 µM (≈ 30.2 µg/mL); with Aspergillus niger it was 137 µM (≈ 62.6 µg/mL); in the test with Staphylococcus aureus [6], 0.088 µM (≈ 0.0402 µg/mL).

Consider `O=C1N/C(=N\c2nnc(C34CC5CC(CC(C5)C3)C4)s2)S/C1=C/c1ccc(Br)cc1`, for which the minimal inhibitory concentration (MIC) against Trichoderma viride was determined as 31.2 µM (≈ 15.6 µg/mL); against Escherichia coli [1], 0.08 µM (≈ 0.0401 µg/mL); against Penicillium ochrochloron, 62.5 µM (≈ 31.3 µg/mL); in the test with Listeria monocytogenes, 250 µM (≈ 125 µg/mL); in the test on Aspergillus ochraceus, 15.6 µM (≈ 7.82 µg/mL); with Candida albicans, 200 µM (≈ 100 µg/mL). Further, the minimum inhibitory concentration (MIC) stood at 60 µM (≈ 30.1 µg/mL) with Pseudomonas aeruginosa [2]; 60 µM (≈ 30.1 µg/mL) against Enterobacter cloacae; 62.5 µM (≈ 31.3 µg/mL) against Aspergillus versicolor; 14 µM (≈ 7.02 µg/mL) in the test with Salmonella typhimurium; 125 µM (≈ 62.7 µg/mL) against Aspergillus fumigatus; 125 µM (≈ 62.7 µg/mL) in the test with Talaromyces funiculosus. For the same molecule, the minimum inhibitory concentration (MIC) against Bacillus cereus came to 14 µM (≈ 7.02 µg/mL); against Micrococcus flavus, 250 µM (≈ 125 µg/mL); in the test with Aspergillus niger it was 62.5 µM (≈ 31.3 µg/mL); against Staphylococcus aureus [6], 0.06 µM (≈ 0.0301 µg/mL).

For `COc1cc(/C=C2/S/C(=N/c3nnc(C45CC6CC(CC(C6)C4)C5)s3)NC2=O)ccc1O`, the MIC in the test on Trichoderma viride is 17 µM (≈ 7.97 µg/mL); with Escherichia coli [1] it was 0.134 µM (≈ 0.0628 µg/mL); in the test with Penicillium ochrochloron it was 66 µM (≈ 30.9 µg/mL); against Listeria monocytogenes, 134 µM (≈ 62.8 µg/mL); in the test with Aspergillus ochraceus it was 17 µM (≈ 7.97 µg/mL); in the test with Candida albicans it was 133 µM (≈ 62.3 µg/mL). Moreover, the MIC in the test on Pseudomonas aeruginosa [2] was found to be 32 µM (≈ 15 µg/mL); with Enterobacter cloacae, 32 µM (≈ 15 µg/mL); in the test on Aspergillus versicolor, 33 µM (≈ 15.5 µg/mL); against Salmonella typhimurium it was 32 µM (≈ 15 µg/mL); with Aspergillus fumigatus it was 133 µM (≈ 62.3 µg/mL); with Talaromyces funiculosus it was 66 µM (≈ 30.9 µg/mL). Besides, the minimal inhibitory concentration (MIC) worked out at 32 µM (≈ 15 µg/mL) against Bacillus cereus, 134 µM (≈ 62.8 µg/mL) in the test on Micrococcus flavus, 66 µM (≈ 30.9 µg/mL) against Aspergillus niger and 0.032 µM (≈ 0.015 µg/mL) against Staphylococcus aureus [6].
